# Compound activity as filed in PubChem.
# Rows were chosen to be rich in hits. Some 3.1% of all compounds tested hit in one or more screens of this group.
# OX1R antag-1 = OX1R (HCRTR1) antagonists, primary screen, fluorescence, CHO/OX1R cells, Fluo-8 calcium, orexin A | Orexin/Hypocretin receptor type 1 (Homo sapiens), O43613 | Fluo-8 calcium fluorescence | inhibition, % at 5 µM | actives 0.43% (n = 330,000);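 active = inhibition above its plate's threshold, mean inhibition of all tested compounds on the plate plus 3 SD, cut at about 37% in these data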;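 also: 0% = orexin A challenge wells and 100% = SB-334867-A antagonist wells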
# GalR3 antagonist = GalR3 antagonists in HEK293 cells, primary screen, cell-based, fluorescence readout; Galanin receptor type 3 (Homo sapiens), O60755; HEK293 GalR3-CNG cAMP membrane potential fluorescence; galR3 body fused to GalR1 C-terminus; inhibition, % at 3 µM; actives 0.44% (n = 360,000);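 active = inhibition above the screen-wide average plus 3 SD, cut at about 13% in these data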;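 also: forskolin and galanin both at EC90 stimulate the cells; cAMP rise reported by CNG channel membrane potential dye signal; 0% = forskolin plus galanin with DMSO and 100% = forskolin alone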
# CHO parental Ca = ATP-evoked calcium signal inhibitors, parental CHO, primary screen, counter-screen for OX1R antagonist project, cell-based, fluorescence, Fluo-8 calcium dye; actives 0.63% (n = 330,000); parental CHO-K1, ATP-induced calcium, Fluo-8 fluorescence; inhibition, % at 5.6 µM;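 active = inhibition above that plate's mean sample inhibition plus 3 SD, cut at about 26% in these data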;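 also: 0% = ATP-challenged DMSO wells and 100% = DMSO wells without ATP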
#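 Test system: untransfected parental CHO cell line; also added: ATP stimulus; dosing: 5.6 µM, single dose; signal: calcium-sensitive Fluo-8 fluorescence; measure: percent inhibition of ATP-evoked calcium rise, normalized to controls; benchmarks: low control ATP plus DMSO, high control DMSO only; replication: one well per compound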
# OX1R antag-2 = antagonists of human orexin 1 receptor (OX1R); Orexin/Hypocretin receptor type 1 (Homo sapiens), O43613; OX1R-expressing cells, FRET antagonist read-out; inhibition, % at 6.6 µM; actives 1.8% (n = 330,000); AID 485270, 2010; in the data active = inhibition mostly above about 38%, no sharp cut-off; inactive = mostly below about 40%;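 also: 0% = agonist challenge alone and 100% = reference antagonist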
# GPR7 antagonist = GPR7 receptor antagonists, primary screen, cell-based, fluorescence, single concentration. Neuropeptides B/W receptor type 1 (Homo sapiens), P48145. GPR7-expressing cells, fluorescence antagonist assay. inhibition, % at 4.4 µM. actives 1.1% (n = 290,000). AID 1861, 2009; in the data active = inhibition above about 16%, passing the limit was not always enough;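 also: cells stimulated with the agonist NPW; 0% = agonist with vehicle and 100% = vehicle without agonist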
# Target sequence (P48145 whole entry, looked up): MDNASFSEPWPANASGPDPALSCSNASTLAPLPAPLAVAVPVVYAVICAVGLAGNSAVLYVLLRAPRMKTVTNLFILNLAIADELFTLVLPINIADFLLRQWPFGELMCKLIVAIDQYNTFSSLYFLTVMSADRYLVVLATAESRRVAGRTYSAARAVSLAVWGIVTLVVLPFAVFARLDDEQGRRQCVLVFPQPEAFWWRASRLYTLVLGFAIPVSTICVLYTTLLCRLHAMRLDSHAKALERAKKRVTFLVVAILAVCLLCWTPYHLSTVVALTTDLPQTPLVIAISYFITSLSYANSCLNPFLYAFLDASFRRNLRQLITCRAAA
# OX1R HTRF conf = OX1R (HCRTR1) antagonists, confirmation, cell-based, HTRF; AID 492964, 2010; actives 49% (n = 1,800); OX1R-expressing cells, HTRF antagonist assay; inhibition, % at 6.6 µM; shares compounds with OX1R antag-2; in the data active = inhibition above about 55%;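 also: CHO cells expressing OX1R stimulated with orexin A at about EC80; 0% = agonist challenge alone and 100% = reference antagonist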
# CHO-K1 HTRF = signal inhibition in parental CHO-K1 cells, counter-screen for OX1R antagonist project, cell-based, HTRF; shares compounds with OX1R antag-2; HTRF counterscreen; inhibition, % at 6.6 µM; actives 48% (n = 1,800); AID 493232, 2011; in the data active = inhibition above about 17%;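 also: 0% = agonist challenge with vehicle and 100% = vehicle alone without agonist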
# * hit, by the source's call; · = not tested or not shown.
SMILES,OX1R antag-1,GalR3 antagonist,CHO parental Ca,OX1R antag-2,GPR7 antagonist,OX1R HTRF conf,CHO-K1 HTRF
COc1cc(/C=N/Nc2nncn2N)ccc1OCc1c(C)no[n+]1[O-],-22,1,-7,89*,11,19,18*
Cc1cc(C)n2nc(-c3cccc(Br)c3)cc2n1,33,-8,-11,85*,-8,90*,-3
Cc1c(CCOC(=O)c2cc([N+](=O)[O-])cc([N+](=O)[O-])c2)sc[n+]1CC(=O)c1ccccc1,-16,-8,-23,26,-8,·,·
COc1ccc(N(CC(=O)NCc2cccc(OC)c2)S(=O)(=O)c2c(C)noc2C)cc1,-15,-7,-14,38,-4,·,·
COc1ccc(OC)c(/C=N/NC(=O)c2cc[n+](Cc3ccccc3)cc2)c1,-12,-5,-2,108*,-8,64*,46*
CC(=O)Nc1nonc1-c1nc2ccccc2n1CCC#N,2,-4,-11,8,-13,·,·
O=[N+]([O-])c1ccc(/C=N/Nc2nc(N3CCCC3)nc(N3CCCC3)n2)o1,-12,-8,-19,9,-9,·,·
Cc1[nH]c(=O)[nH]c(=O)c1/C=N/NC(=O)[C@H](CC(C)C)NC(=O)OC(C)(C)C,-15,0,-13,44,13,·,·
Cn1cc([N+](=O)[O-])c(C(=O)N/N=C/c2ccc([N+](=O)[O-])cc2)n1,-17,5,-13,110*,-10,49,58*
COC(=O)C1=C(C)N(Cc2ccccc2)C(=NCCc2c[nH]c3ccccc23)N[C@H]1c1ccccc1,26,·,-7,12,·,·,·
COC(=O)COc1ccc(C(=O)Cn2c(NCCCO)nc3ccccc32)cc1,-2,-4,-16,2,·,·,·
CC[n+]1c(/C=C/N(C)c2ccccc2)oc2ccc(Cl)cc21,-4,-4,-5,6,-8,·,·
CN(C(=O)CSc1ncc(C(F)(F)F)cc1Cl)c1c(N)n(Cc2ccccc2)c(=O)[nH]c1=O,20,-1,-2,89*,-2,68*,4
COc1ccc(C(C)(C)C)cc1N1C(=O)[C@@H]2CSCCS(=O)(=O)N2C1=O,·,-3,·,·,·,·,·
CC(C)N(Cc1nc(-c2ccccc2)no1)C(=O)Cc1ccccc1,10,·,-15,78*,0,52,-15
O=C(Nc1ccc2nc(-c3ccc(Br)o3)[nH]c2c1)c1cccs1,-23,-1,-27,83*,12,42,3
Cc1cnc(N2C(=O)c3ccc([N+](=O)[O-])cc3C2=O)s1,-6,6,-24,52,-7,·,·
CCc1nc2ccc(C(=O)N3CCN(c4ccccc4F)CC3)cc2nc1CC,-16,-8,0,9,-11,·,·
Cc1ccnc(Sc2ccc([N+](=O)[O-])cn2)n1,-3,-1,-3,77*,-10,71*,71*
CSC1=N/C(=C/c2ccc(-n3cncn3)cc2)C(=O)N1,-11,-4,-4,86*,-8,35,25*
O=C(NN1C(=O)/C(=C/c2ccc(O)c([N+](=O)[O-])c2)SC1=S)c1ccccc1Cl,-29,-4,-15,112*,-5,55*,17*
COc1ccccc1NS(=O)(=O)c1c(C(=O)N2CCCC2)c(C)n(C)c1C,-10,-1,3,6,-1,·,·
COc1cccc(Nc2ncnc3c2cnn3-c2cccc(C)c2)c1,8,-3,-10,92*,3,46,0
CCOc1ccc(CC(=O)Nc2sc(Cc3ccccc3)cc2C(N)=O)cc1OCC,14,-5,-17,79*,-10,88*,2
COc1ccccc1CNC(=O)[C@H](C)NC(=O)C1CCN(C(=O)[C@@H]2CCCN2C(=O)OC(C)(C)C)CC1,-17,-6,-16,9,-2,·,·
